From publication PMC9638899 (Nucleic Acids Research, 2022)
“And” between values parts separate entries of the source, which are not always exact repeats. Identical values can stand only once.

Key:
[1] = tested on: Sis0455 N138G; test: cA4 cleavage activity assay, LC ESI-MS, Sis0455 N138G; format: biochemical, Sulfolobus islandicus; conditions: 40 μM cA4, 2 μM enzyme, 70°C, one hour
Method in brief: (§1)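 Each 50 μl reaction held 40 μM cA4 and 2 μM His-tagged Sis0455 variant (E. coli-expressed) in 20 mM Tris pH 8.0, 100 mM NaCl, 1 mM EDTA, for 1 h at 70°C. A no-enzyme control was included. Reactions were stopped at 4°C, phenol-extracted, dried and taken up in 8.6 mM TEA pH 8.3. Products were separated on C18 reverse-phase UPLC (TEA/acetonitrile gradient, 30°C) and read by negative-ion ESI-MS. Runs were at least duplicates.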

[2] = target: Sis0455-K106G; test: ITC binding of cA4 to Sis0455-K106G; set-up: species or system Sulfolobus islandicus; conditions: 25°C, K106G mutant
Method in brief: (§2)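 His-tagged Sis0455 mutants (site-directed) were expressed in E. coli BL21 pRARE and purified. Protein and cA4 were dialysed into 50 mM HEPES pH 8.0, 300 mM KCl. cA4 (~50 or 100 μM, syringe) was titrated into protein (~5 or 10 μM) at 25°C: one 0.4 μl injection, then 19 × 2 μl, 150 s apart, 750 rpm. cA4-into-buffer controls were run. Normalised heats were fitted to a single-site model.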

[3] = tested on: Sis0811; test: cA4 cleavage time course, LC ESI-MS, Sis0811; format: biochemical, Sulfolobus islandicus; conditions: 70°C
[4] = tested on: Sis0455-R105G; test: ITC binding of cA4 to Sis0455-R105G; set-up: species or system Sulfolobus islandicus; conditions: 25°C, R105G mutant
Method in brief: as §2

[5] = tested on: Sso2081; conditions: Sso2081 versus Sso1393; cited from earlier work
[6] = tested on: Sis0455 Q130G/Y133G; test: cA4 cleavage activity assay, LC ESI-MS, Sis0455 Q130G/Y133G; format: biochemical, Sulfolobus islandicus; conditions: 40 μM cA4, 2 μM enzyme, 70°C, one hour
Method in brief: as §1

[7] = target: SisCsx1; conditions: cited from earlier work
[8] = tested on: Sis0455 D75G; test: ITC binding of cA4 to Sis0455 D75G; set-up: species or system Sulfolobus islandicus; conditions: 25°C, D75G mutant
Method in brief: as §2

[9] = tested on: Sis0455-E41G/R134G; test: cA4 cleavage activity assay, LC ESI-MS, Sis0455-E41G/R134G; format: biochemical, Sulfolobus islandicus; conditions: 40 μM cA4, 2 μM enzyme, 70°C, one hour
Method in brief: as §1

[10] = target: Sis0455 N138G; test: ITC binding of cA4 to Sis0455 N138G; set-up: species or system Sulfolobus islandicus; conditions: 25°C, N138G mutant
Method in brief: as §2

[11] = target: Sis0455; test: ITC binding of cA4 to Sis0455 wild type; set-up: species or system Sulfolobus islandicus
[12] = tested on: Sis0455-K106G; test: cA4 cleavage activity assay, LC ESI-MS, Sis0455-K106G; format: biochemical, Sulfolobus islandicus; conditions: 40 μM cA4, 2 μM enzyme, 70°C, one hour
Method in brief: as §1

[13] = tested on: Sis0455 E17/E37 glycine substitution; test: cA4 cleavage activity assay, LC ESI-MS, Sis0455 E17/E37 glycine substitution; format: biochemical, Sulfolobus islandicus; conditions: 40 μM cA4, 2 μM enzyme, 70°C, one hour, E17/E37 substituted by glycine
Method in brief: as §1

[14] = tested on: Sis0455 T10G; test: cA4 cleavage activity assay, LC ESI-MS, Sis0455 T10 glycine substitution; format: biochemical, Sulfolobus islandicus; conditions: 40 μM cA4, 2 μM enzyme, 70°C, one hour, T10 substituted by glycine
Method in brief: as §1

[15] = tested on: Sis0455-R105G; test: cA4 cleavage activity assay, LC ESI-MS, Sis0455-R105G; format: biochemical, Sulfolobus islandicus; conditions: 40 μM cA4, 2 μM enzyme, 70°C, one hour
Method in brief: as §1

[16] = tested on: Sis0811; test: Binding of cA4 to Sis0811; set-up: species or system Sulfolobus islandicus; conditions: Sis0811 versus SisCsx1
[17] = tested on: Sis0455; test: cA4 cleavage activity assay and time course, LC ESI-MS, Sis0455; format: biochemical, Sulfolobus islandicus; conditions: time course, 40 μM cA4, 2 μM enzyme, 70°C
[18] = tested on: SisCsx1; test: Binding of cA4 to SisCsx1; set-up: species or system Sulfolobus islandicus; conditions: SisCsx1 versus Sis0455
[19] = target: Sis0455 E41G/R134G; test: ITC binding of cA4 to Sis0455 E41G/R134G; set-up: species or system Sulfolobus islandicus; conditions: 25°C, E41G/R134G mutant
Method in brief: as §2

[20] = target: Sis0455 E17G/T37G; test: ITC binding of cA4 to Sis0455 E17G/T37G; set-up: species or system Sulfolobus islandicus; conditions: 25°C, E17G/T37G mutant
Method in brief: as §2

[21] = target: Sis0455 T10G; test: ITC binding of cA4 to Sis0455 T10G; set-up: species or system Sulfolobus islandicus; conditions: 25°C, T10G mutant
Method in brief: as §2

[22] = target: Sis0455 Q130G/Y133G; test: ITC binding of cA4 to Sis0455 Q130G/Y133G; set-up: species or system Sulfolobus islandicus; conditions: 25°C, Q130G/Y133G mutant
Method in brief: as §2

[23] = target: Sis0455-S11G; test: ITC binding of cA4 to Sis0455-S11G; set-up: species or system Sulfolobus islandicus

Kd [2]: 4100 nM
cA4 binding [4]: abolished cA4 binding
cA4 binding [8]: abolished cA4 binding
Kd [10]: 10.5 nM
Kd ([11]; ITC, 25°C, wild type Sis0455): 2.2 nM and 2 nM
higher affinity for cA4 of Sis0455 than Sis0811 ([11]; Sis0455 versus Sis0811 (ref 37)): 5 fold
affinity higher than that of SisCsx1 [16]: 2 fold
affinity for cA4 lower than Sis0455 [18]: 10 fold
Kd [19]: 1.9 nM
Kd [20]: 3.5 nM
Kd [21]: 35.3 nM
Kd [22]: 2600 nM
Kd ([23]; ITC, 25°C, S11G variant): 19.5 nM
decrease in the binding affinity ([23]; S11G variant versus wild type Sis0455): ~10 fold
Substance: Cyclic tetraadenylate [cA4]
cA4 cleavage activity [1]: did not affect catalysis
time to cleave the second phosphodiester bond converting all the linear product in the P1 dinucleotide ([3]; Sis0811): 30 min
time to fully degrade cA4 producing 100% P1 product ([3]; Sis0811): 50 min
time to convert almost 100% of the cyclic molecule in the P3 linear product ([3]; Sis0811, first phosphodiester): 20 min
cA4 processing faster than Sso1393 [5]: 10 fold
cA4 cleavage activity [6]: did not affect catalysis
Kd [7]: 20 nM
cA4 cleavage activity [9]: showed cA4 as major specie
cA4 cleavage activity [12]: abolished the cleavage activity
cA4 cleavage activity [13]: did not affect catalysis
cA4 cleavage activity [14]: did not affect catalysis
cA4 cleavage activity [15]: abrogated the nuclease activity
time to fully degrade cA4 producing 100% P1 product [17]: 50 min
